ChEMBL document CHEMBL1287679, “Tuning hydrophobicity of highly cationic tetradecameric Gramicidin S analogues using adamantane amino acids” (Bioorg Med Chem, 2010)
Converted amounts (≈) assume the structure as drawn. Where a SMILES comes first, the peptide text is derived from it. [ ]: non-standard residue; d: D form. Gly(1-adamantyl) = N[C@H](C(=O)O)C12CC3CC(CC(C3)C1)C2; Orn = NCCC[C@H](N)C(=O)O

Tests used:
Bacillus cereus = experiment: Antimicrobial activity against Bacillus cereus ATCC 11778 by broth dilution method; type: functional
Method in brief: (§1)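 Stored at −70 °C, grown at 35 °C on Columbia sheep-blood agar, then suspended in physiological saline to OD 0.1 AU at 595 nm and diluted 100× in saline. 2 µL inoculum was added to 50 µL cation-adjusted Mueller Hinton II broth. Peptides in methanol (4 g/L stock) were diluted in water, then two-fold in broth (64–1 mg/L). Incubation was 35 °C for 24–48 h. MIC is the lowest concentration inhibiting growth.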

Staphylococcus aureus [1] = experiment: Antimicrobial activity against methicillin-resistant Staphylococcus aureus isolate 1110301981 by broth dilution method; type: functional
Method in brief: (§2)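 Frozen (−70 °C) stocks grown at 35 °C on Columbia sheep-blood agar, suspended in physiological saline to OD595 0.1, diluted 100×; 2 µL inoculum into 50 µL cation-adjusted Mueller Hinton II broth in 96-well plates. Peptides dissolved in methanol (4 g/L), diluted in water, two-fold serial dilutions in broth (64–1 mg/L). Incubation at 35 °C, 24–48 h; MIC = lowest concentration inhibiting growth.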

Staphylococcus aureus [2] = experiment: Antimicrobial activity against methicillin-resistant Staphylococcus aureus N229 by broth dilution method; type: functional; method in brief: as §2
[3] = Therapeutic index, concentration required to achieve 100% hemolysis in erythrocyte to MIC for Escherichia coli ATCC 25922; conditions: erythrocytes
Method in brief: (§3)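 Therapeutic index was taken as the concentration for 100% haemolysis divided by MIC for the given strain.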

[4] = system: Staphylococcus epidermidis; experiment: Antimicrobial activity against Staphylococcus epidermidis ATCC 12228 by broth dilution method; type: functional; method in brief: as §1
Escherichia coli = experiment: Antimicrobial activity against Escherichia coli ATCC 25922 by broth dilution method; type: functional; method in brief: as §1
[5] = Toxicity in Erythrocyte assessed as concentration required to achieve 100% hemolysis after 4 hrs; type: cell-based
Method in brief: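 Heparinized fresh blood was centrifuged (1000g, 10 min, 10 °C). Erythrocytes were washed three times in 0.85% saline and diluted to a 1/25 packed volume. Peptides were prepared as a 1.5 mM stock in 30% DMSO/0.5 mM saline and serially two-fold diluted in triplicate rows. 1% Triton-X served as the full-lysis control. Incubation was 37 °C for 4 h, then centrifugation; supernatant was read. Value is the concentration giving 100% lysis.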

Staphylococcus aureus [6] = experiment: Antimicrobial activity against methicillin-resistant Staphylococcus aureus N133 by broth dilution method; type: functional; method in brief: as §2
Pseudomonas aeruginosa = experiment: Antimicrobial activity against Pseudomonas aeruginosa ATCC 27853 by broth dilution method; type: functional; method in brief: as §1
[7] = Therapeutic index, concentration required to achieve 100% hemolysis in erythrocyte to MIC for Staphylococcus aureus ATCC 29213; conditions: erythrocytes; method in brief: as §3
Staphylococcus aureus [8] = experiment: Antimicrobial activity against Staphylococcus aureus ATCC 29213 by broth dilution method; type: functional; method in brief: as §2
Enterococcus faecalis = experiment: Antimicrobial activity against Enterococcus faecalis ATCC 29212 by broth dilution method; type: functional; method in brief: as §1
Staphylococcus aureus [9] = experiment: Antimicrobial activity against community acquired methicillin-resistant Staphylococcus aureus isolate 1110301146 by broth dilution method; type: functional; method in brief: as §2
Staphylococcus aureus [10] = experiment: Antimicrobial activity against methicillin-resistant Staphylococcus aureus ATCC 49775 by broth dilution method; type: functional; method in brief: as §2
Staphylococcus aureus [11] = experiment: Antimicrobial activity against methicillin-resistant Staphylococcus aureus ATCC 43300 by broth dilution method; type: functional; method in brief: as §2

Structure (SMILES) | MIC (Bacillus cereus) [µg/mL] | MIC (Staphylococcus aureus [1]) [µg/mL] | MIC (Staphylococcus aureus [2]) [µg/mL] | selectivity ratio [3] | MIC [4] [µg/mL] | MIC (Escherichia coli) [µg/mL] | Activity [5] [µM] | MIC (Staphylococcus aureus [6]) [µg/mL] | MIC (Pseudomonas aeruginosa) [µg/mL] | selectivity ratio ([7]; read-out: Ratio) | MIC (Staphylococcus aureus [8]) [µg/mL] | MIC (Enterococcus faecalis) [µg/mL] | MIC (Staphylococcus aureus [9]) [µg/mL] | MIC (Staphylococcus aureus [10]) [µg/mL] | MIC (Staphylococcus aureus [11]) [µg/mL] | selectivity ratio ([7]; read-out: TI)
NCCC[C@@H]1NC(=O)[C@H](C23CC4CC(CC(C4)C2)C3)NC(=O)[C@H](CCCN)NC(=O)[C@@H]2CCCN2C(=O)[C@@H](Cc2ccccc2)NC(=O)[C@H](CCCN)NC(=O)[C@H](C23CC4CC(CC(C4)C2)C3)NC(=O)[C@H](CCCN)NC(=O)[C@@H]2CCCN2C(=O)[C@@H](Cc2ccccc2)NC1=O (cyclo([Orn][dF]P[Orn][Gly(1-adamantyl)][Orn][dF]P[Orn][Gly(1-adamantyl)])) | 8 (≈ 6.03 µM) | 8 (≈ 6.03 µM) | 8 (≈ 6.03 µM) | 62.5 | 4 (≈ 3.01 µM) | 16 (≈ 12.1 µM) | 500 | 8 (≈ 6.03 µM) | 8 (≈ 6.03 µM) | 62.5 | 8 (≈ 6.03 µM) | 8 (≈ 6.03 µM) | 8 (≈ 6.03 µM) | – | – | –
CC(C)[C@@H]1NC(=O)[C@H](CCCN)NC(=O)[C@@H]2CCCN2C(=O)[C@@H](Cc2ccccc2)NC(=O)[C@H](CCCN)NC(=O)[C@H](CC23CC4CC(CC(C4)C2)C3)NC(=O)[C@H](CCCN)NC(=O)[C@H](C(C)C)NC(=O)[C@H](CCCN)NC(=O)[C@@H]2CCCN2C(=O)[C@@H](Cc2ccccc2)NC(=O)[C@H](CCCN)NC(=O)[C@H](CC23CC4CC(CC(C4)C2)C3)NC(=O)[C@H](CCCN)NC1=O | 8 (≈ 4.49 µM) | 8 (≈ 4.49 µM) | 8 (≈ 4.49 µM) | 3.9 | 8 (≈ 4.49 µM) | 32 (≈ 18 µM) | 31.3 | 8 (≈ 4.49 µM) | 8 (≈ 4.49 µM) | 3.9 | 8 (≈ 4.49 µM) | 8 (≈ 4.49 µM) | 8 (≈ 4.49 µM) | 8 (≈ 4.49 µM) | 8 (≈ 4.49 µM) | –
NCCC[C@@H]1NC(=O)[C@H](CC23CC4CC(CC(C4)C2)C3)NC(=O)[C@H](CCCN)NC(=O)[C@H](C23CC4CC(CC(C4)C2)C3)NC(=O)[C@H](CCCN)NC(=O)[C@@H]2CCCN2C(=O)[C@@H](Cc2ccccc2)NC(=O)[C@H](CCCN)NC(=O)[C@H](CC23CC4CC(CC(C4)C2)C3)NC(=O)[C@H](CCCN)NC(=O)[C@H](C23CC4CC(CC(C4)C2)C3)NC(=O)[C@H](CCCN)NC(=O)[C@@H]2CCCN2C(=O)[C@@H](Cc2ccccc2)NC1=O | 2 (≈ 1.02 µM) | 32 (≈ 16.3 µM) | 32 (≈ 16.3 µM) | 0.12 | 32 (≈ 16.3 µM) | 64 (≈ 32.5 µM) | 7.8 | 32 (≈ 16.3 µM) | 64 (≈ 32.5 µM) | 0.1 | 64 (≈ 32.5 µM) | 32 (≈ 16.3 µM) | 32 (≈ 16.3 µM) | 32 (≈ 16.3 µM) | 32 (≈ 16.3 µM) | –
CC(C)C[C@@H]1NC(=O)[C@H](CCCN)NC(=O)[C@H](C(C)C)NC(=O)[C@@H]2CCCN2C(=O)[C@@H](Cc2ccccc2)NC(=O)[C@H](CC(C)C)NC(=O)[C@H](CCCN)NC(=O)[C@H](C(C)C)NC(=O)[C@@H]2CCCN2C(=O)[C@@H](Cc2ccccc2)NC1=O [GRAMICIDIN S] (cyclo(L[dF]PV[Orn]L[dF]PV[Orn])) | 8 (≈ 7.01 µM) | 16 (≈ 14 µM) | 8 (≈ 7.01 µM) | 2 | 8 (≈ 7.01 µM) | 64 (≈ 56.1 µM) | 62.5 | 16 (≈ 14 µM) | 32 (≈ 28 µM) | – | 32 (≈ 28 µM) | 8 (≈ 7.01 µM) | 16 (≈ 14 µM) | 8 (≈ 7.01 µM) | 8 (≈ 7.01 µM) | 2
CC(C)C[C@@H]1NC(=O)[C@H](CCCCN)NC(=O)[C@H](C(C)C)NC(=O)[C@@H]2CCCN2C(=O)[C@@H](Cc2ccc(O)cc2)NC(=O)[C@H](CC(C)C)NC(=O)[C@H](CCCCN)NC(=O)[C@H](C(C)C)NC(=O)[C@H](CCCCN)NC(=O)[C@H](CC(C)C)NC(=O)[C@@H]2CCCN2C(=O)[C@@H](Cc2ccc(O)cc2)NC(=O)[C@H](C(C)C)NC(=O)[C@H](CCCCN)NC1=O (cyclo(VKLKV[dY]PLKVKL[dY]P)) | 32 (≈ 19.2 µM) | – | – | – | 64 (≈ 38.3 µM) | > 64 | – | – | > 64 | – | > 64 | 32 (≈ 19.2 µM) | – | – | – | –
CC(C)C[C@@H]1NC(=O)[C@H](CCCN)NC(=O)[C@H](C23CC4CC(CC(C4)C2)C3)NC(=O)[C@H](CCCN)NC(=O)[C@@H]2CCCN2C(=O)[C@@H](Cc2ccccc2)NC(=O)[C@H](CCCN)NC(=O)[C@H](CC23CC4CC(CC(C4)C2)C3)NC(=O)[C@H](CCCN)NC(=O)[C@H](C(C)C)NC(=O)[C@H](CCCN)NC(=O)[C@@H]2CCCN2C(=O)[C@@H](Cc2ccccc2)NC(=O)[C@H](CCCN)NC1=O | 4 (≈ 2.24 µM) | 16 (≈ 8.98 µM) | 16 (≈ 8.98 µM) | 2 | 4 (≈ 2.24 µM) | 16 (≈ 8.98 µM) | 31.3 | 32 (≈ 18 µM) | 16 (≈ 8.98 µM) | 3.9 | 8 (≈ 4.49 µM) | 16 (≈ 8.98 µM) | 16 (≈ 8.98 µM) | 16 (≈ 8.98 µM) | 16 (≈ 8.98 µM) | –
CC(C)C[C@@H]1NC(=O)[C@H](CCCCN)NC(=O)[C@H](C(C)C)NC(=O)[C@@H]2CCCN2C(=O)[C@@H](Cc2ccc(O)cc2)NC(=O)[C@H](CC(C)C)NC(=O)[C@H](CCCCN)NC(=O)[C@H](C(C)C)NC(=O)[C@H](CCCCN)NC(=O)[C@H](CC(C)C)NC(=O)[C@@H]2CCCN2C(=O)[C@@H](Cc2ccc(O)cc2)NC(=O)[C@H](C(C)C)NC(=O)[C@H](CCCCN)NC1=O (cyclo(KLKV[dY]PLKVKL[dY]PV)) | – | – | – | – | – | – | 3.9 | – | – | – | – | – | – | – | – | –
CC(C)C[C@@H]1NC(=O)[C@H](CCCN)NC(=O)[C@H](C(C)C)NC(=O)[C@@H]2CCCN2C(=O)[C@@H](Cc2ccccc2)NC(=O)[C@H](CC(C)C)NC(=O)[C@H](CCCN)NC(=O)[C@H](C(C)C)NC(=O)[C@H](CCCN)NC(=O)[C@H](CC(C)C)NC(=O)[C@@H]2CCCN2C(=O)[C@@H](Cc2ccccc2)NC(=O)[C@H](C(C)C)NC(=O)[C@H](CCCN)NC1=O (cyclo(L[Orn]V[Orn]L[dF]PV[Orn]L[Orn]V[dF]P)) | 4 (≈ 2.53 µM) | – | – | 0.1 | 8 (≈ 5.06 µM) | 64 (≈ 40.5 µM) | 3.9 | – | 32 (≈ 20.2 µM) | 0.2 | 16 (≈ 10.1 µM) | 8 (≈ 5.06 µM) | – | – | – | –
